Paper PMC10433355 (ACS Omega, 2023)
“And” between values parts separate entries of the source, which are not always exact repeats. Identical values can stand only once.

Test system: B16F1
Experiment: MTS assay, melanoma B16F1
Type: cell-based
Conditions: Mus musculus, B16-F1, 72 h, read-out: IC50 B16F1
Procedure, shortened: (§1)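 Cells grown in RPMI 1640 with 10% FBS, 1% penicillin/streptomycin and 1% L-glutamine, trypsinised and counted by hemocytometer. Seeded at 1 × 10^3 cells/well and left 24 h at 37 °C. Test compound added at 300, 100, 50 and 10 µM for 72 h at 37 °C, then removed. […] Triplicate, mean ± SD.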

Row | IC50 | Structure (SMILES)
1 | 74.2 ± 2.44 µM | COc1cccc(-c2nc(C)c(C(=O)Nc3ccc(C(C)(C)C)cc3)s2)c1 [2b, N-(4-(tert-Butyl)phenyl)-2-(3-methoxyphenyl)-4-methylthiazole-5-carboxamide]
2 | > 300 µM | COc1cccc(-c2nc(C)c(C(=O)Nc3ccc(OC)c(OC)c3)s2)c1 [2c, N-(3,4-Dimethoxyphenyl)-2-(3-methoxyphenyl)-4-methylthiazole-5-carboxamide]
3 | > 300 µM | COc1cccc(-c2nc(C)c(C(=O)Nc3cccc(C(F)(F)F)c3)s2)c1 [2j, 2-(3-Methoxyphenyl)-4-methyl-N-(3-(trifluoromethyl)phenyl)thiazole-5-carboxamide]

Test system: CaCo-2
Experiment: MTS assay, colorectal adenocarcinoma Caco-2
Type: cell-based
Conditions: Homo sapiens, Caco-2, 72 h, read-out: IC50 CaCo-2
Procedure, shortened: as §1

Row | IC50 | Structure (SMILES)
4 | > 300 µM | COc1cccc(-c2nc(C)c(C(=O)Nc3ccc(C(C)(C)C)cc3)s2)c1 [2b, N-(4-(tert-Butyl)phenyl)-2-(3-methoxyphenyl)-4-methylthiazole-5-carboxamide]
5 | > 300 µM | COc1cccc(-c2nc(C)c(C(=O)Nc3ccc(OC)c(OC)c3)s2)c1 [2c, N-(3,4-Dimethoxyphenyl)-2-(3-methoxyphenyl)-4-methylthiazole-5-carboxamide]
6 | > 300 µM | COc1cccc(-c2nc(C)c(C(=O)Nc3cccc(C(F)(F)F)c3)s2)c1 [2j, 2-(3-Methoxyphenyl)-4-methyl-N-(3-(trifluoromethyl)phenyl)thiazole-5-carboxamide]

Target: T1, human recombinant COX-2 (Homo sapiens, UniProt P35354)
T1 sequence (P35354 18-604): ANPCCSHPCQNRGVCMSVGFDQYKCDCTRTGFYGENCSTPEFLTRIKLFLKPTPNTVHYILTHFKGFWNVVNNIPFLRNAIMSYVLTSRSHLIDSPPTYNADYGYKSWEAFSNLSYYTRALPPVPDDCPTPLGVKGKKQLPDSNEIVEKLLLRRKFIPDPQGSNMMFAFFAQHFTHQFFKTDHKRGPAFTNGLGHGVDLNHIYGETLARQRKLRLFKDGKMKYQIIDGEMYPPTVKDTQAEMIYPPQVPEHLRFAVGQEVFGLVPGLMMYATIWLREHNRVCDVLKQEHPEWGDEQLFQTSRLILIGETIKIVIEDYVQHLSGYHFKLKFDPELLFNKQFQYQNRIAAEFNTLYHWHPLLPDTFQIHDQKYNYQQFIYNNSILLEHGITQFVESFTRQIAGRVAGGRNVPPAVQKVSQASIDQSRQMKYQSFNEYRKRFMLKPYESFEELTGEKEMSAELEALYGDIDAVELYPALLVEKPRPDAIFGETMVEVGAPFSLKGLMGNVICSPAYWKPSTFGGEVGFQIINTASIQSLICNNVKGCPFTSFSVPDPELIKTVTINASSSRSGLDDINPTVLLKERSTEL
Experiment: In vitro COX-2 inhibition assay
Type: biochemical
Conditions: IC50 COX-1 divided by IC50 COX-2

Row | SI (selectivity index / selectivity ratio) | Structure (SMILES)
7 | 1.251 | COc1cccc(-c2nc(C)c(C(=O)Nc3ccc(C(C)(C)C)cc3)s2)c1 [2b, N-(4-(tert-Butyl)phenyl)-2-(3-methoxyphenyl)-4-methylthiazole-5-carboxamide]
8 | 0.095 | COc1cccc(-c2nc(C)c(C(=O)Nc3ccc(OC)c(OC)c3)s2)c1 [2c, N-(3,4-Dimethoxyphenyl)-2-(3-methoxyphenyl)-4-methylthiazole-5-carboxamide]
9 | 1.507 | COc1cccc(-c2nc(C)c(C(=O)Nc3cccc(C(F)(F)F)c3)s2)c1 [2j, 2-(3-Methoxyphenyl)-4-methyl-N-(3-(trifluoromethyl)phenyl)thiazole-5-carboxamide]

Same assay, conditions: IC50 COX-2

Row | IC50 | Structure (SMILES)
10 | 0.19 µM and 0.191 µM | COc1cccc(-c2nc(C)c(C(=O)Nc3ccc(C(C)(C)C)cc3)s2)c1 [2b, N-(4-(tert-Butyl)phenyl)-2-(3-methoxyphenyl)-4-methylthiazole-5-carboxamide]
11 | 2.91 ± 1.08 µM | COc1cccc(-c2nc(C)c(C(=O)Nc3ccc(OC)c(OC)c3)s2)c1 [2c, N-(3,4-Dimethoxyphenyl)-2-(3-methoxyphenyl)-4-methylthiazole-5-carboxamide]
12 | 0.957 ± 0.17 µM | COc1cccc(-c2nc(C)c(C(=O)Nc3cccc(C(F)(F)F)c3)s2)c1 [2j, 2-(3-Methoxyphenyl)-4-methyl-N-(3-(trifluoromethyl)phenyl)thiazole-5-carboxamide]

Test system: HepG2
Experiment: MTS assay, hepatocellular carcinoma HepG2
Type: cell-based
Conditions: Homo sapiens, HepG2, 72 h, read-out: IC50 HepG2
Procedure, shortened: as §1

Row | IC50 | Structure (SMILES)
13 | > 300 µM | COc1cccc(-c2nc(C)c(C(=O)Nc3ccc(C(C)(C)C)cc3)s2)c1 [2b, N-(4-(tert-Butyl)phenyl)-2-(3-methoxyphenyl)-4-methylthiazole-5-carboxamide]
14 | > 300 µM | COc1cccc(-c2nc(C)c(C(=O)Nc3ccc(OC)c(OC)c3)s2)c1 [2c, N-(3,4-Dimethoxyphenyl)-2-(3-methoxyphenyl)-4-methylthiazole-5-carboxamide]
15 | > 300 µM | COc1cccc(-c2nc(C)c(C(=O)Nc3cccc(C(F)(F)F)c3)s2)c1 [2j, 2-(3-Methoxyphenyl)-4-methyl-N-(3-(trifluoromethyl)phenyl)thiazole-5-carboxamide]

Test system: Hep3B
Experiment: MTS assay, hepatocellular carcinoma Hep3B
Type: cell-based
Conditions: Homo sapiens, 72 h, read-out: IC50 Hep3B
Procedure, shortened: as §1

Row | IC50 | Structure (SMILES)
16 | > 300 µM | COc1cccc(-c2nc(C)c(C(=O)Nc3ccc(C(C)(C)C)cc3)s2)c1 [2b, N-(4-(tert-Butyl)phenyl)-2-(3-methoxyphenyl)-4-methylthiazole-5-carboxamide]
17 | > 300 µM | COc1cccc(-c2nc(C)c(C(=O)Nc3ccc(OC)c(OC)c3)s2)c1 [2c, N-(3,4-Dimethoxyphenyl)-2-(3-methoxyphenyl)-4-methylthiazole-5-carboxamide]
18 | 299.2 ± 2.05 µM | COc1cccc(-c2nc(C)c(C(=O)Nc3cccc(C(F)(F)F)c3)s2)c1 [2j, 2-(3-Methoxyphenyl)-4-methyl-N-(3-(trifluoromethyl)phenyl)thiazole-5-carboxamide]

Test system: HeLa
Experiment: MTS assay, cervical adenocarcinoma HeLa
Type: cell-based
Conditions: Homo sapiens, 72 h, read-out: IC50 HeLa
Procedure, shortened: as §1

Row | IC50 | Structure (SMILES)
19 | > 300 µM | COc1cccc(-c2nc(C)c(C(=O)Nc3ccc(C(C)(C)C)cc3)s2)c1 [2b, N-(4-(tert-Butyl)phenyl)-2-(3-methoxyphenyl)-4-methylthiazole-5-carboxamide]
20 | > 300 µM | COc1cccc(-c2nc(C)c(C(=O)Nc3ccc(OC)c(OC)c3)s2)c1 [2c, N-(3,4-Dimethoxyphenyl)-2-(3-methoxyphenyl)-4-methylthiazole-5-carboxamide]
21 | > 300 µM | COc1cccc(-c2nc(C)c(C(=O)Nc3cccc(C(F)(F)F)c3)s2)c1 [2j, 2-(3-Methoxyphenyl)-4-methyl-N-(3-(trifluoromethyl)phenyl)thiazole-5-carboxamide]

Test system: not listed separately
Experiment: MTS cytotoxicity assay, normal cell line LX-2
Type: cell-based
Conditions: human, LX-2 cells (normal cell line), CC50 LX-2, normal cell line
Procedure, shortened: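 LX-2 cells seeded at 1 × 10^3 cells/well and left 24 h at 37 °C. Exposed to test compound at 300, 100, 50 and 10 µM for 72 h at 37 °C, with 5-FU as positive control. […] Triplicate, mean ± SD.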

Row | Structure (SMILES) | CC50 at 72 h
22 | COc1cccc(-c2nc(C)c(C(=O)Nc3ccc(C(C)(C)C)cc3)s2)c1 [2b, N-(4-(tert-Butyl)phenyl)-2-(3-methoxyphenyl)-4-methylthiazole-5-carboxamide] | 203.7 ± 1.89 µM
23 | COc1cccc(-c2nc(C)c(C(=O)Nc3ccc(OC)c(OC)c3)s2)c1 [2c, N-(3,4-Dimethoxyphenyl)-2-(3-methoxyphenyl)-4-methylthiazole-5-carboxamide] | > 300 µM
24 | COc1cccc(-c2nc(C)c(C(=O)Nc3cccc(C(F)(F)F)c3)s2)c1 [2j, 2-(3-Methoxyphenyl)-4-methyl-N-(3-(trifluoromethyl)phenyl)thiazole-5-carboxamide] | > 300 µM

Test system: MCF-7
Experiment: MTS assay, breast carcinoma MCF-7
Type: cell-based
Conditions: Homo sapiens, MCF7, 72 h, read-out: IC50 MCF-7
Procedure, shortened: as §1

Row | IC50 | Structure (SMILES)
25 | > 300 µM | COc1cccc(-c2nc(C)c(C(=O)Nc3ccc(C(C)(C)C)cc3)s2)c1 [2b, N-(4-(tert-Butyl)phenyl)-2-(3-methoxyphenyl)-4-methylthiazole-5-carboxamide]
26 | > 300 µM | COc1cccc(-c2nc(C)c(C(=O)Nc3ccc(OC)c(OC)c3)s2)c1 [2c, N-(3,4-Dimethoxyphenyl)-2-(3-methoxyphenyl)-4-methylthiazole-5-carboxamide]
27 | > 300 µM | COc1cccc(-c2nc(C)c(C(=O)Nc3cccc(C(F)(F)F)c3)s2)c1 [2j, 2-(3-Methoxyphenyl)-4-methyl-N-(3-(trifluoromethyl)phenyl)thiazole-5-carboxamide]

Test system: COLO205
Experiment: MTS assay, colon adenocarcinoma COLO205
Type: cell-based
Conditions: Homo sapiens, COLO 205, 72 h, read-out: IC50 COLO205
Procedure, shortened: as §1

Row | IC50 | Structure (SMILES)
28 | 30.8 ± 0.49 µM | COc1cccc(-c2nc(C)c(C(=O)Nc3ccc(C(C)(C)C)cc3)s2)c1 [2b, N-(4-(tert-Butyl)phenyl)-2-(3-methoxyphenyl)-4-methylthiazole-5-carboxamide]
29 | > 300 µM | COc1cccc(-c2nc(C)c(C(=O)Nc3ccc(OC)c(OC)c3)s2)c1 [2c, N-(3,4-Dimethoxyphenyl)-2-(3-methoxyphenyl)-4-methylthiazole-5-carboxamide]
30 | > 300 µM | COc1cccc(-c2nc(C)c(C(=O)Nc3cccc(C(F)(F)F)c3)s2)c1 [2j, 2-(3-Methoxyphenyl)-4-methyl-N-(3-(trifluoromethyl)phenyl)thiazole-5-carboxamide]

Test system: Hek293t cells
Experiment: MTS cytotoxicity assay, normal cell line Hek293t
Type: cell-based
Conditions: read-out: CC50 Hek293t, 72 h
Procedure, shortened: as §1

Row | Structure (SMILES) | CC50
31 | COc1cccc(-c2nc(C)c(C(=O)Nc3ccc(C(C)(C)C)cc3)s2)c1 [2b, N-(4-(tert-Butyl)phenyl)-2-(3-methoxyphenyl)-4-methylthiazole-5-carboxamide] | 117 ± 2.05 µM

Target: T2, COX-1 (Ovis aries, UniProt P05979)
T2 sequence (P05979 25-600): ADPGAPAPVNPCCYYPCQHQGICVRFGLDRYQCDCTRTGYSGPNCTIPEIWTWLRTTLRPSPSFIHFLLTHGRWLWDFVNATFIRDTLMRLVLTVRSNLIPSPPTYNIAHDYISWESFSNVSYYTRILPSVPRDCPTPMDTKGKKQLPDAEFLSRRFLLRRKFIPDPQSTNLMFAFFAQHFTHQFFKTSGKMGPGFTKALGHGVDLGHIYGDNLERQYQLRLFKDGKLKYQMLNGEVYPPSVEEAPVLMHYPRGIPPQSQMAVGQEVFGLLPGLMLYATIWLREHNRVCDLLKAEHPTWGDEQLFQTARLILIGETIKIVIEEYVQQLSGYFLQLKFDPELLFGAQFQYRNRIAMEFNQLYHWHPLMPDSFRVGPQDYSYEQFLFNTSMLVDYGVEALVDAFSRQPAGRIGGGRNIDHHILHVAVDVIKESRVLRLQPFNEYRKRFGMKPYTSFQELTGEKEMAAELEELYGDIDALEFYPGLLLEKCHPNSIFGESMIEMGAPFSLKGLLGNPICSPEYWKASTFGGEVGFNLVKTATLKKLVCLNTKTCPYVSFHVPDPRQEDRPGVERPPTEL
Experiment: In vitro COX-1 inhibition assay
Type: biochemical, ovine
Conditions: not given

Row | IC50 | Structure (SMILES)
32 | 0.239 ± 0.18 µM | COc1cccc(-c2nc(C)c(C(=O)Nc3ccc(C(C)(C)C)cc3)s2)c1 [2b, N-(4-(tert-Butyl)phenyl)-2-(3-methoxyphenyl)-4-methylthiazole-5-carboxamide]
33 | 0.278 ± 0.02 µM | COc1cccc(-c2nc(C)c(C(=O)Nc3ccc(OC)c(OC)c3)s2)c1 [2c, N-(3,4-Dimethoxyphenyl)-2-(3-methoxyphenyl)-4-methylthiazole-5-carboxamide]
34 | 1.44 ± 0.51 µM | COc1cccc(-c2nc(C)c(C(=O)Nc3cccc(C(F)(F)F)c3)s2)c1 [2j, 2-(3-Methoxyphenyl)-4-methyl-N-(3-(trifluoromethyl)phenyl)thiazole-5-carboxamide]
